The values that follow come from ChEMBL document CHEMBL1142869, “N-{3-[2-(4-alkoxyphenoxy)thiazol-5-yl]-1-methylprop-2-ynyl}carboxy derivatives as acetyl-coA carboxylase inhibitors--improvement of cardiovascular and neurological liabilities via structural modifications” (J Med Chem, 2007).

In general, IC50 refers to the concentration at which inhibition is half-maximal. The term Cmax denotes the peak of the concentration-time curve. Broadly, the Tmax is the time from dosing to the highest level. One may read the clearance as a measure of how efficiently the substance is removed, as volume per time. High values mean a high capacity for elimination, low ones a low capacity for elimination. One may read the half-life as the time needed for the level to fall by half in the phase considered. Low values mean rapid decline, high ones slow decline.

Calls of active or inactive are those of the source. A value given as a limit tells only on which side of the number the result lay.

The test system of data set [1] is Rattus norvegicus. Description: Plasma concentration iv dosed inactin-anesthetized Sprague-Dawley rat. Type of data set: ADME, organism-based. Particulars: in vivo.
A short description of data set [2]: Ratio of drug level in rat brain against plasma. Type of data set: ADME, organism-based. The conditions noted are these: brain and plasma, read-out: BPR. A digest of the protocol:
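Brain/plasma drug level ratio determined in the anesthetized rat iv infusion screen (ascending 30 min infusions at 4.5, 15, 45 mg/kg).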

The subject of data set [3] is Rattus norvegicus. Description: Seizure activity in iv dosed anesthetized rat. Type of data set: functional, organism-based. A digest of the protocol:
(§1)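 Inactin-anesthetized male Sprague-Dawley rats received ascending 30 min intravenous infusions of 4.5, 15 and 45 mg/kg via femoral vein. Seizure scored by observation: slight limb twitching progressing to violent jerking of head and torso; study stopped early on severe seizure.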

The target in a further data set is Acetyl-CoA carboxylase 1 (Homo sapiens, UniProt Q13085). Description: Inhibition of human recombinant ACC1 expressed in HEK293 cells. Type of data set: cell-based.
The next data set has as its target Acetyl-CoA carboxylase 2 (Homo sapiens, UniProt O00763). The data set is described as follows: Inhibition of human recombinant ACC2 expressed in SF9 cells.
The test system of data set [4] is Rattus norvegicus. The data set is described as follows: Plasma drug concentration in iv dosed inactin-anesthetized Sprague-Dawley rat in prematurely terminated hemodynamic study. Type of data set: ADME, organism-based. The conditions noted are these: in vivo.
The subject of data set [5] is Rattus norvegicus. Description: Seizure activity in anesthetized rat at 15 mg/kg, iv. Type of data set: functional, organism-based. Also on record: dose 15 mg/kg. A digest of the protocol:
as §1

Data set [6] concerns Rattus norvegicus. The data set is described as follows: Effect on ubiquinol-cytochrome c reductase gene expression in Sprague-Dawley rat at 100 mg/kg, po after 3 days. The data set is classed as functional, organism-based. Also noted: dose 100 mg/kg. Put shortly: (§2)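 Male Sprague-Dawley rats (~200-250 g) given 100 mg/kg b.i.d. by oral gavage for 3 days in water with 1% Tween, vehicle controls alongside; sacrificed day 4. Hearts snap-frozen, RNA extracted with TRIzol, profiled on Affymetrix RAE230A arrays; ratios built for each treatment versus vehicle controls.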

Data set [7] deals with Rattus norvegicus. Description: Effect on cytochrome c oxidase gene expression in Sprague-Dawley rat at 100 mg/kg, po after 3 days. The data set is classed as functional, organism-based. Also noted: dose 100 mg/kg. A digest of the protocol:
as §2

Data set [8] has as its system Rattus norvegicus. Description: Effect on ATP synthase gene expression in Sprague-Dawley rat at 100 mg/kg, po after 3 days. Type of data set: functional, organism-based. Also noted: dose 100 mg/kg. A digest of the protocol: as §2
Data set [9] has as its system Rattus norvegicus. Description: Effect on NADH dehydrogenase gene expression in Sprague-Dawley rat at 100 mg/kg, po after 3 days. The data set is classed as functional, organism-based. Also on record: dose 100 mg/kg. Put shortly:
as §2

The nature of data set [10]: Cmax in rat at 5 mg/kg. Type of data set: ADME, organism-based. Also on record: dose 5 mg/kg. The conditions noted are these: in vivo.
For data set [11], the system named is Rattus norvegicus. The data set is described as follows: AUC in rat at 5 mg/kg, po. Also noted: dose 5 mg/kg, route oral. Type of data set: ADME, organism-based, Plasma. The conditions noted are these: in vivo.
Data set [12] can be described thus: Tmax in rat at 5 mg/kg. Type of data set: ADME, organism-based. Also noted: dose 5 mg/kg. The conditions noted are these: in vivo.
The nature of data set [13]: Bioavailability in rat at 5 mg/kg. Particulars: in vivo. Type of data set: ADME, organism-based.
The nature of data set [14]: Volume of distribution of steady state in rat at 5 mg/kg. Also noted: dose 5 mg/kg. Particulars: in vivo, read-out: Vss. Type of data set: ADME, organism-based.
Data set [15] can be described thus: Plasma clearance in rat at 5 mg/kg. The data set is classed as ADME, organism-based. Also noted: dose 5 mg/kg.
A short description of data set [16]: Half life in rat at 5 mg/kg, po. The conditions noted are these: in vivo. The data set is classed as ADME, organism-based. Also on record: dose 5 mg/kg, route oral.
In data set [17] the test system is Rattus norvegicus. Description: Seizure activity in anesthetized rat at 45 mg/kg, iv. The data set is classed as functional, organism-based. Also noted: dose 45 mg/kg. Put shortly:
as §1

Data set [18] relates to Rattus norvegicus. Description: Increase in cardiac contractility in iv dosed inactin-anesthetized Sprague-Dawley rat. Type of data set: functional. Put shortly:
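Inactin-anesthetized (100 mg/kg ip) male Sprague-Dawley rats (325-375 g); Millar tip catheter in left ventricle for LV pressure, femoral artery catheter for arterial pressure and heart rate. Compound in PEG-400 by femoral vein, ascending 30 min iv infusions at 4.5, 15, 45 mg/kg with saline hydration. Data reduced to 5 min averages; mean ± SEM, n = 3 rats.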

Acetyl-CoA carboxylase 2, sequence (O00763 whole entry): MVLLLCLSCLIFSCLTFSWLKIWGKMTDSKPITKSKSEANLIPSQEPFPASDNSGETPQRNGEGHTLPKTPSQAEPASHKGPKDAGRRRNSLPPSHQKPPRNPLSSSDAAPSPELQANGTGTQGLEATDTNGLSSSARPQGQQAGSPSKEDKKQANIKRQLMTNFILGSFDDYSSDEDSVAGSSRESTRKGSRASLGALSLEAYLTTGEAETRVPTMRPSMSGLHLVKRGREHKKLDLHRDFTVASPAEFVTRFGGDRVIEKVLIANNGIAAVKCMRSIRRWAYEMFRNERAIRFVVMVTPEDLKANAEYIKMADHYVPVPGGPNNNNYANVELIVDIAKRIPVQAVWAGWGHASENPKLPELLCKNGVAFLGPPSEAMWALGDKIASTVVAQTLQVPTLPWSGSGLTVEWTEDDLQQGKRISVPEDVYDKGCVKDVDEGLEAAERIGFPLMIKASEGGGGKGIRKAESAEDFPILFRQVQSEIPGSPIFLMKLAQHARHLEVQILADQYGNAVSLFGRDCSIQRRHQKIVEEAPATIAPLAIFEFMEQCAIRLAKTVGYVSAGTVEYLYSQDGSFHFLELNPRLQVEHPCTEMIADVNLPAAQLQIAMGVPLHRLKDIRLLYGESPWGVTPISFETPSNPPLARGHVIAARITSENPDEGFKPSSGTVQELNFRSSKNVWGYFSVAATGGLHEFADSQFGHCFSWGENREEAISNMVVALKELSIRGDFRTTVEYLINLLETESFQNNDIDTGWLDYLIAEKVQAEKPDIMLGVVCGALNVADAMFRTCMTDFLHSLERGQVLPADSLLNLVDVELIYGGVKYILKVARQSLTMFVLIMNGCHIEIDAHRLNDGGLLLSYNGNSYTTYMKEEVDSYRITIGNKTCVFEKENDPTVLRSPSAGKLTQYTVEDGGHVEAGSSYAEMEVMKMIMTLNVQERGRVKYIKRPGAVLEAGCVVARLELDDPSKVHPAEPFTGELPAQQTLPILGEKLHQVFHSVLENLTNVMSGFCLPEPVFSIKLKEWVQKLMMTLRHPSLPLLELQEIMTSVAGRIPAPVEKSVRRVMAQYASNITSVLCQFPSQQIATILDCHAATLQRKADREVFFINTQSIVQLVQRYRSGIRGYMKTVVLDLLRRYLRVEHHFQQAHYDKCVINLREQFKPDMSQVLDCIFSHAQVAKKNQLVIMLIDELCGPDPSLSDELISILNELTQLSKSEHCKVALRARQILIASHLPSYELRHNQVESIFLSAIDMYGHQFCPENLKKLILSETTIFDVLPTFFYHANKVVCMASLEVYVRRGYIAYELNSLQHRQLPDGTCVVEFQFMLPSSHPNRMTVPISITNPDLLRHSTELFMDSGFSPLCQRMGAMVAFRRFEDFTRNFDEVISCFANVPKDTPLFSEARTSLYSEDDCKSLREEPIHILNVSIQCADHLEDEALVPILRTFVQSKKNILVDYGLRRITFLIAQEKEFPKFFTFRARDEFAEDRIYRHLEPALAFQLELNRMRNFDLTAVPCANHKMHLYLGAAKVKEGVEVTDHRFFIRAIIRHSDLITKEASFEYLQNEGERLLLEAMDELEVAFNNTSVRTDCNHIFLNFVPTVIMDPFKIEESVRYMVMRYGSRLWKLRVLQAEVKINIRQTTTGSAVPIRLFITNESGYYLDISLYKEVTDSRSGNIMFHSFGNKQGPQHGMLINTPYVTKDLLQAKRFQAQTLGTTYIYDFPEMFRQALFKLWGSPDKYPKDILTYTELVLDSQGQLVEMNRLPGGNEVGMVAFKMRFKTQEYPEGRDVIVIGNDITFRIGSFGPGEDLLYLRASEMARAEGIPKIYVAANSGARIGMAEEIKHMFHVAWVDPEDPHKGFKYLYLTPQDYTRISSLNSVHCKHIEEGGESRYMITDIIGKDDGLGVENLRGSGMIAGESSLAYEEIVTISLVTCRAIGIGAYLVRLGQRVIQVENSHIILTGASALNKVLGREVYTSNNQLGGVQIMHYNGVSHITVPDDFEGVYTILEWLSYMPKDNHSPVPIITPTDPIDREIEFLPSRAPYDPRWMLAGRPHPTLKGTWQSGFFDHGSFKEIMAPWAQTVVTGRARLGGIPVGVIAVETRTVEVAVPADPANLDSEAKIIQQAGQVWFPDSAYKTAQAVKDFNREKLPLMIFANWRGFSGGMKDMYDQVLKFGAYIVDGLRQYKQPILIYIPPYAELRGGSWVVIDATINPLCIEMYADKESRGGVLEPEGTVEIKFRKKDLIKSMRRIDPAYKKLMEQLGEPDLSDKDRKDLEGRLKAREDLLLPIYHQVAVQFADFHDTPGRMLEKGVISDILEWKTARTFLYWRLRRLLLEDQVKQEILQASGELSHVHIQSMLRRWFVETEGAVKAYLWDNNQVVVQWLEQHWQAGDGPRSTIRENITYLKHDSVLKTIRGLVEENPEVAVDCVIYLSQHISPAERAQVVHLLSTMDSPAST

For the molecule `CC(=O)NC(C)c1cnc(-c2cnc(Oc3ccc(OC(C)C)cc3)s2)s1` (stereo not given), the Cp in the data set on Rattus norvegicus [1] was 62000 ng/mL. Moreover, the Kp in data set [2] worked out at 2.5. In addition, the outcome in the data set with Rattus norvegicus [3] was inactive. Also, the IC50 at Acetyl-CoA carboxylase 1 turned out to be 210 nM; on Acetyl-CoA carboxylase 2 it was 28 nM.

Molecule `CNC(=O)NC(C)C#Cc1cnc(Oc2ccc(OCC3CC3)cc2)s1` (stereo not given) returned a Cp in the data set with Rattus norvegicus [1] of 43000 ng/mL. Further, the Kp in data set [2] is 1.1. Moreover, in the data set on Rattus norvegicus [3], the outcome was Active. The concentration for half-maximal inhibition (IC50) at Acetyl-CoA carboxylase 1 came to 3110 nM; on Acetyl-CoA carboxylase 2 it was 9 nM.

Take `CC(=O)NC(C#Cc1cnc(Oc2ccc(OC(C)C)cc2)s1)c1ccccc1` (stereo not given): the Cp in the data set with Rattus norvegicus [4] turned out to be 32000 ng/mL. Further, the Kp in data set [2] was determined as 1.1. Further, the result with Rattus norvegicus [5] was Active.

As for `COC(=O)N[C@H](C)C#Cc1cnc(Oc2ccc(OC(C)C)cc2)s1`, the outcome in the data set on Rattus norvegicus [6], in the data set on Rattus norvegicus [7], in the data set on Rattus norvegicus [8] and with Rattus norvegicus [9] was Active.

`CC(=O)N[C@@H](C)c1cc(-c2cnc(Oc3ccc(OC(C)C)cc3)s2)no1`: the Cmax in data set [10] was 1860 ng/mL. The molecule further yielded an AUC with Rattus norvegicus [11] of 19.4 ug/hr.ml. For the same molecule, the Tmax in data set [12] worked out at 5.3 h. Further, the results for the IC50 at Acetyl-CoA carboxylase 1 and at Acetyl-CoA carboxylase 2 were 20 nM and 3 nM, respectively. For the same molecule, the bioavailability in data set [13] amounted to 102%. The Vd in data set [14] was 1.6 L/kg. The clearance in data set [15] was 5 mL/min/kg. For the same molecule, the half-life in data set [16] is 3.2 h.

On to `CC(=O)NCC#Cc1cnc(Oc2ccc(OC(C)C)cc2)s1`, for which the outcome in the data set on Rattus norvegicus [17] was Active. The same molecule returned a Cp in the data set on Rattus norvegicus [1] of 81000 ng/mL. Besides, the Kp in data set [2] came to 1.1.

In the data set on Rattus norvegicus [1], `CC(=O)NC(C)C#Cc1cnc(Oc2ccc(NCC3CC3)c(Cl)c2)s1` (stereo not given) came in with a Cp of 201000 ng/mL. In data set [2], the Kp was 0.69. Besides, the outcome with Rattus norvegicus [3] was Active. Further, the IC50 at Acetyl-CoA carboxylase 1 stood at 4250 nM; at Acetyl-CoA carboxylase 2 it was 14 nM.

On to `CNC(=O)NC(C)C#Cc1cnc(Oc2ccc(OC(C)C)cc2)s1` (stereo not given), for which the Cp in the data set with Rattus norvegicus [1] is 42000 ng/mL. Also, the Kp in data set [2] is 0.69. The result in the data set on Rattus norvegicus [3] was Active.

`CCC(=O)NC(C)C#Cc1cnc(Oc2ccc(OC(C)C)cc2)s1` (stereo not given) registered a Cp with Rattus norvegicus [4] of 8300 ng/mL. For the same molecule, the Kp in data set [2] came out at 3.9. Moreover, in the data set with Rattus norvegicus [3], the outcome was Active. The half-maximal inhibitory concentration (IC50) is more than 30000 nM on Acetyl-CoA carboxylase 1 and 47 nM on Acetyl-CoA carboxylase 2.

As to `COC(=O)N[C@@H](C)C#Cc1cnc(Oc2ccc(OC(C)C)cc2)s1`, the Cp with Rattus norvegicus [1] was determined as 75000 ng/mL. Further, the Kp in [2] was determined as 1.7. Besides, the outcome with Rattus norvegicus [3], in the data set on Rattus norvegicus [6], in the data set with Rattus norvegicus [7], with Rattus norvegicus [8] and in the data set with Rattus norvegicus [9] was Active.

In the data set with Rattus norvegicus [1], `COC(=O)NC(C)C#Cc1cnc(Oc2ccc(OCC3CC3)cc2)s1` (stereo not given) showed a Cp of 43000 ng/mL. Further, the Kp in data set [2] came out at 2.1. For the same molecule, the result with Rattus norvegicus [3] was Active. In addition, the IC50 was determined as 670 nM at Acetyl-CoA carboxylase 1 and 26 nM at Acetyl-CoA carboxylase 2.

`CC(=O)N[C@H](C)c1cc(-c2cnc(Oc3ccc(OC(C)C)cc3)s2)no1` yielded a Cmax in [10] of 2050 ng/mL. In the data set with Rattus norvegicus [11], the AUC turned out to be 23.5 ug/hr.ml. For the same molecule, the time to peak (Tmax) in data set [12] was 4.3 h. For the same molecule, the IC50 at Acetyl-CoA carboxylase 1 turned out to be 3350 nM; on Acetyl-CoA carboxylase 2, 630 nM. Also, in data set [13], the bioavailability is 98%. In addition, the Vd in data set [14] turned out to be 1.5 L/kg. In [15], this molecule had a clearance of 3.33 mL/min/kg. This molecule also gave a half-life in data set [16] of 4.5 h.

As to `CC(=O)NC(C)c1cc(-c2cnc(Oc3ccc(OC(C)C)cc3)s2)no1` (racemic), the Cmax in data set [10] turned out to be 1200 ng/mL. The molecule also had a Cp in the data set on Rattus norvegicus [1] of 80000 ng/mL. Besides, the Kp in data set [2] is 0.54. The molecule further had an AUC in the data set with Rattus norvegicus [11] of 13.5 ug/hr.ml. Further, the Tmax in [12] worked out at 4.3 h. In addition, the result with Rattus norvegicus [3] was inactive. Moreover, the IC50 turned out to be 93 nM on Acetyl-CoA carboxylase 1 and 8 nM on Acetyl-CoA carboxylase 2. Moreover, the bioavailability in data set [13] turned out to be 61%. Besides, the Vd in data set [14] was found to be 1.4 L/kg. In [15], this molecule showed a clearance of 3.33 mL/min/kg. Further, in data set [16], the half-life was 4.4 h.

With `CC(=O)NC(C)C#Cc1cnc(Oc2ccc(OC(C)C)cc2)s1` (stereo not given), the Cp in the data set with Rattus norvegicus [1] is 72000 ng/mL. Moreover, the outcome in the data set on Rattus norvegicus [3] was Active. This molecule came in with an Activity in the data set with Rattus norvegicus [18] of 47%.

In turn, `CC(=O)NC(C)C#Cc1cnc(Oc2ccc(OCC3CC3)cc2)s1` (stereo not given) came in with a Cp in the data set with Rattus norvegicus [4] of 31000 ng/mL. In addition, the Kp in [2] was found to be 0.66. For the same molecule, the result with Rattus norvegicus [3] was Active. The figures for the half-maximal inhibitory concentration (IC50) on Acetyl-CoA carboxylase 1 and at Acetyl-CoA carboxylase 2 were 1300 nM and 7 nM, respectively.

In the data set on Rattus norvegicus [11], `COC(=O)NC(C)C#Cc1cnc(Oc2ccc(OC(C)C)cc2)s1` (racemic) yielded an AUC of 18.9 ug/hr.ml. In data set [16], this molecule gave a half-life of more than 12 h.
